# Results from different studies.
# Protocols differ between the studies behind these lines.
# Target: Serine/threonine-protein kinase D2 (PRKD2, Homo sapiens, UniProt Q9BZL6)
# One construct used (Q9BZL6 1-878): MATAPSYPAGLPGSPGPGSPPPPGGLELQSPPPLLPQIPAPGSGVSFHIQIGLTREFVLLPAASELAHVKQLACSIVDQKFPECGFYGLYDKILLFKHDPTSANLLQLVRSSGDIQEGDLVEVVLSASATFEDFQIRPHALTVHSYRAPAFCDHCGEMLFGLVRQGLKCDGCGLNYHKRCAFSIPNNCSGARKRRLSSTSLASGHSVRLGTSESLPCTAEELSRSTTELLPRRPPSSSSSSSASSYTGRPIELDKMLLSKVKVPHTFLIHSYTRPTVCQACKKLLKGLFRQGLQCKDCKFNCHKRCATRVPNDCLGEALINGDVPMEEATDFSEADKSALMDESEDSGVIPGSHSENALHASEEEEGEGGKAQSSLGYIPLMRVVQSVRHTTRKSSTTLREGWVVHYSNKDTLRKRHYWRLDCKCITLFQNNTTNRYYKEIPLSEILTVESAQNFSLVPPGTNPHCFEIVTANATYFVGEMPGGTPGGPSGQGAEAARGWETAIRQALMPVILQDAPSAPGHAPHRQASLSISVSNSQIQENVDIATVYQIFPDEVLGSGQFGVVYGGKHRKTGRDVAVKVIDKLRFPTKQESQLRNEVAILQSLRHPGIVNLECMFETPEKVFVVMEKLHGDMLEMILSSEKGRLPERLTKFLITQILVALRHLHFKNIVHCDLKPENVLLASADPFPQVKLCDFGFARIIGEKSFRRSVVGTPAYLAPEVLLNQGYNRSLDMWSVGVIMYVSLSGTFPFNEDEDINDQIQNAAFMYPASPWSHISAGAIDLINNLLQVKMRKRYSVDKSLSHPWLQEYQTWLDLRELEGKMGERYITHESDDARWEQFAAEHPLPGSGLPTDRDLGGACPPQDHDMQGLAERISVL
Structure (SMILES),observed,action,method,tested at,endpoint,result
O=c1[nH]c2ccccc2n1C1CCN(Cc2ccc(-c3[nH]c4cc5ncnc5cc4nc3-c3ccccc3)cc2)CC1,cell-free assay,,,0.5 µM,remaining signal,109%
Cn1cncc1[C@](O)(COc1ccc(C#N)cc1-c1ccc(OC(F)(F)F)cc1)c1ccc(C#N)cc1,cell-free assay,,competition with immobilised ligand,1 µM,remaining binding,84%
Cn1cc(-c2cccc(N3CCc4c(sc5c4CC(C)(C)C5)C3=O)c2CO)cc(Nc2ccncn2)c1=O,enzyme activity,inhibitor,,1 µM,inhibition,0%
COc1cc(Nc2ncc(F)c(Nc3ccc4c(n3)NC(=O)C(C)(C)O4)n2)cc(OC)c1OC,binding,,,10 µM,inhibition,0%
Cn1cc(-c2cc(F)cc(N3CCn4c(cc5c4CCCC5)C3=O)c2CO)cc(Nc2ccc(N3CCN(C4COC4)CC3)cn2)c1=O,enzyme activity,inhibitor,,0.1 µM,inhibition,11%
Cc1nn(C)cc1-c1nc2c(N3CCN(Cc4ccc(Cl)cc4)CC3)c(Cl)cnc2[nH]1,binding,,competition with immobilised ligand,1 µM,remaining binding,100%
CC(C)(C)c1cc(C=C(C#N)C#N)cc(Br)c1O,enzyme activity,inhibitor,,0.5 µM,remaining activity,108%
Nc1ncc(-c2nc(N3CCOCC3)nc(N3CCOCC3)n2)c(C(F)F)n1,binding,,competition with immobilised ligand,10 µM,remaining binding,99%
COc1ncccc1-c1cnn2ccc(N3CCN(C(=O)OC(C)C)CC3)nc12,binding,,competition with immobilised ligand,1 µM,remaining binding,100%
